Results as given in ChEMBL document CHEMBL3397016, “SAR-studies of γ-secretase modulators with PPARγ-agonistic and 5-lipoxygenase-inhibitory activity for Alzheimer's disease” (Bioorg Med Chem Lett, 2015).
Active and inactive are the calls of the source. No cut-off for these calls is given here.

Experiments:
[1] = target: T1, Polyunsaturated fatty acid 5-lipoxygenase (Homo sapiens, UniProt P09917); experiment: Inhibition of 5-LO in human PMNL assessed as reduction in 5-LO product formation pre-incubated for 15 mins before addition of arachidonic acid substrate by HPLC analysis; conditions: read-out: IC50
T1 sequence (P09917 whole entry): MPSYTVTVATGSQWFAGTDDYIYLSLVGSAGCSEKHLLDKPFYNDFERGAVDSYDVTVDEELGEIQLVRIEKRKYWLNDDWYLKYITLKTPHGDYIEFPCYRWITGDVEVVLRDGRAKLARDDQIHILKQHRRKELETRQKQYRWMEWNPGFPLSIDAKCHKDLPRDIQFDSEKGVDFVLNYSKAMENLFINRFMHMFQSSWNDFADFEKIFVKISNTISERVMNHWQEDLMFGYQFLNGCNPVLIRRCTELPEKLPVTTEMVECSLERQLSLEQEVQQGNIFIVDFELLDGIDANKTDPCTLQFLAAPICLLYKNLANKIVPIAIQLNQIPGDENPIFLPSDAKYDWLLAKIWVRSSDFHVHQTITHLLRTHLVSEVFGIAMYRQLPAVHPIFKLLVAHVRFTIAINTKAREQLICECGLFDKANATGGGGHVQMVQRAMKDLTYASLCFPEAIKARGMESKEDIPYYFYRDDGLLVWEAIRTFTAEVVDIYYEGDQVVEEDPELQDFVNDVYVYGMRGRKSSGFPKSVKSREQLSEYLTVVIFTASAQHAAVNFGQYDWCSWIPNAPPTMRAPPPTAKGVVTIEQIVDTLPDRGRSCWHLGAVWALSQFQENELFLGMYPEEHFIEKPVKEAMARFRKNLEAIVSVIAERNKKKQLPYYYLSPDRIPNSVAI

[2] = target: T2, Presenilin-1 (Homo sapiens, UniProt P49768); experiment: Activation of wild-type human presenilin-1 stably overexpressed in CHO cells co-expressing wild-type human amyloid precursor protein assessed as amyloid beta 38 formation after 24 hrs by ELISA; type: cell-based
[3] = target: T3, Prostaglandin G/H synthase 1 (Ovis aries, UniProt P05979); experiment: Inhibition of ovine COX1-mediated 12-HHT formation preincubated for 5 mins before arachidonic acid addition by HPLC analysis
T3 sequence (P05979 whole entry): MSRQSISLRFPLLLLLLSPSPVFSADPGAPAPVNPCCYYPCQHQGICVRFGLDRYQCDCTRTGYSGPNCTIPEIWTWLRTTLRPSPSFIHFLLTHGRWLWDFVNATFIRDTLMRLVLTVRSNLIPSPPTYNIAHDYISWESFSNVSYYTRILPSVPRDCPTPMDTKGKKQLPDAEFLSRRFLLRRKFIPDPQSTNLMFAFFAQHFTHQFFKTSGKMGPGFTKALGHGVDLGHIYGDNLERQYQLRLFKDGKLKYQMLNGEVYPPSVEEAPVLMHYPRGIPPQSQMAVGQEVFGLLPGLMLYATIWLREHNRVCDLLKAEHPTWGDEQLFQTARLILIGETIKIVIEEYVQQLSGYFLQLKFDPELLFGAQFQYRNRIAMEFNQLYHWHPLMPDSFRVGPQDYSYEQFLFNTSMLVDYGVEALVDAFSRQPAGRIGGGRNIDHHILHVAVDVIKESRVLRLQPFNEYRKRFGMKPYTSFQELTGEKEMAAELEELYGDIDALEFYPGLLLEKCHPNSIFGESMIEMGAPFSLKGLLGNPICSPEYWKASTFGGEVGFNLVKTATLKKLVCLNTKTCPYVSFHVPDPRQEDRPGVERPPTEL
Method in brief: (§1)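 Cell-free enzyme assays. Data given either as IC50 or as remaining enzyme activity at 10 µM test concentration.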

[4] = target: T2, Presenilin-1; experiment: Inhibition of wild-type human presenilin-1 stably overexpressed in CHO cells co-expressing wild-type human amyloid precursor protein assessed as inhibition of amyloid beta 42 formation after 24 hrs by ELISA; type: cell-based
[5] = target: T4, Prostaglandin G/H synthase 2 (Homo sapiens) (UniProt P35354); experiment: Inhibition of human recombinant COX2-mediated 12-HHT formation assessed as remaining activity at 10 uM preincubated for 5 mins before arachidonic acid addition by HPLC analysis; method in brief: as §1
T4 sequence (whole entry): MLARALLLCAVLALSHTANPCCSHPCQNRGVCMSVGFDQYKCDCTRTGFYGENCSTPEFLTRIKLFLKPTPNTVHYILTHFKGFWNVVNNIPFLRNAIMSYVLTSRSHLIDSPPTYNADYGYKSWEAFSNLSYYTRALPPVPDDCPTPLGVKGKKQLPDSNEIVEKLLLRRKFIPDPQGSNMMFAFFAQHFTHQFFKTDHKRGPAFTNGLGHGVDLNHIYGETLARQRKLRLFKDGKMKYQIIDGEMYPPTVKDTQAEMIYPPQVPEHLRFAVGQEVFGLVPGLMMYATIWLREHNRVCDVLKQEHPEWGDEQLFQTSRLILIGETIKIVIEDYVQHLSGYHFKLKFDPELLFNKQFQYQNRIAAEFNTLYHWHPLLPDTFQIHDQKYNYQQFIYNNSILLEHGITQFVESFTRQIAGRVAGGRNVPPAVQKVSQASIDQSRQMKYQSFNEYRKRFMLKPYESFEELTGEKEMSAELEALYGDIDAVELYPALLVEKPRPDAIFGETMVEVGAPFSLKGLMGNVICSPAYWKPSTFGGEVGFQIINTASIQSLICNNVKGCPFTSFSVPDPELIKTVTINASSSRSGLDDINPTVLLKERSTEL

[6] = target: T5, Peroxisome proliferator-activated receptor gamma (Homo sapiens) (UniProt P37231); experiment: Activation of human PPARgamma ligand binding domain expressed in COS7 cells at 10 uM by dual luciferase reporter gene assay; type: cell-based; conditions: COS-7
T5 sequence (whole entry): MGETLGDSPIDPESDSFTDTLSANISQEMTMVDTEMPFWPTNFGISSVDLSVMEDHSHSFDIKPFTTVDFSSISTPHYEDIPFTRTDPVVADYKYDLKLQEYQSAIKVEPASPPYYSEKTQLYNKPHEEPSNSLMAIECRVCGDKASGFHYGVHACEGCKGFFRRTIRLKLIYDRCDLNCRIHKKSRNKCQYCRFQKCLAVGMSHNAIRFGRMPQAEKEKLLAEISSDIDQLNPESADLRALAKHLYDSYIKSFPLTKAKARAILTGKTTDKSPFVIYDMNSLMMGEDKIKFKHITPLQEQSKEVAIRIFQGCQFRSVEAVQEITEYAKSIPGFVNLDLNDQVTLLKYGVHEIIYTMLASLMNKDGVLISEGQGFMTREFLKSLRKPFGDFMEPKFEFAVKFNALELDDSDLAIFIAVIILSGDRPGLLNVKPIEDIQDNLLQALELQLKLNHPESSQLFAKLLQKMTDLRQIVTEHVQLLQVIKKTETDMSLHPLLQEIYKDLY

[7] = target: T6, Prostaglandin E synthase (Homo sapiens, UniProt O14684); experiment: Inhibition of mPGES-1-mediated PGE2 formation in interleukin-1beta-stimulated human A549 microsomal membranes preincubated for 15 mins before PGH2 addition by RP-HPLC analysis
T6 sequence (O14684 whole entry): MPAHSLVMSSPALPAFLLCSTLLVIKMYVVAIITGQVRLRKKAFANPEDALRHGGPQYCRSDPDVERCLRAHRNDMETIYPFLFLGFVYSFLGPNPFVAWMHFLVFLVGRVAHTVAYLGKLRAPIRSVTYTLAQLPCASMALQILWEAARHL

[8] = target: T7, Prostaglandin G/H synthase 1 (Ovis aries) (UniProt P05979); experiment: Inhibition of ovine COX1-mediated 12-HHT formation assessed as remaining activity at 10 uM preincubated for 5 mins before arachidonic acid addition by HPLC analysis; method in brief: as §1
T7 sequence (whole entry): T3 sequence (P05979 whole entry)

[9] = target: T8, Prostaglandin G/H synthase 2 (Homo sapiens, UniProt P35354); experiment: Inhibition of human recombinant COX2-mediated 12-HHT formation preincubated for 5 mins before arachidonic acid addition by HPLC analysis; method in brief: as §1
T8 sequence (P35354 whole entry): T4 sequence (whole entry)

[10] = Cytotoxicity against CHO cells assessed as cell viability up to 30 uM after 24 hrs by alamar blue assay; type: cell-based, Cricetulus griseus; conditions: chinese hamster, read-out: Activity
[11] = target: Neurogenic locus notch homolog protein 1 (Homo sapiens, UniProt P46531); experiment: Inhibition of NOTCH-1 signaling (unknown origin) expressed in CHO cells at 5 to 50 uM after 24 hrs by dual luciferase reporter gene assay; type: cell-based
Method in brief: (§2)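 Dual luciferase Notch reporter read-out in CHO cells. Test compounds were run at 5–50 µM. The γ-secretase inhibitor LY-411575 was run at 0.5 µM as the reference treatment.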

[12] = target: Gamma-secretase; experiment: Inhibition of CHAPSO-solubilized gamma-secretase isolated from human SH-SY5Y P2 cell membranes assessed as reduction in Abeta(1 to 42) peptide generation from recombinant C100Flag substrate by electrochemiluminescence assay
[13] = target: T9, Peroxisome proliferator-activated receptor gamma (Homo sapiens, UniProt P37231); experiment: Activation of human PPARgamma ligand binding domain expressed in COS7 cells by dual luciferase reporter gene assay; type: cell-based, COS-7
T9 sequence (P37231 whole entry): T5 sequence (whole entry)

[14] = target: T5, Peroxisome proliferator-activated receptor gamma (Homo sapiens); experiment: Activation of human PPARgamma ligand binding domain expressed in COS7 cells by dual luciferase reporter gene assay relative to 1 uM pioglitazone; type: cell-based; conditions: COS-7
[15] = Cytotoxicity against human Jurkat cells assessed as reduction in cell viability up to 30 uM after 24 to 48 hrs by MTT assay; type: cell-based; conditions: read-out: INH
[16] = target: T5, Peroxisome proliferator-activated receptor gamma (Homo sapiens); experiment: Activation of human PPARgamma ligand binding domain expressed in COS7 cells at 3 uM by dual luciferase reporter gene assay; type: cell-based; conditions: COS-7
[17] = target: T5, Peroxisome proliferator-activated receptor gamma (Homo sapiens); experiment: Activation of human PPARgamma ligand binding domain expressed in COS7 cells at 6 uM by dual luciferase reporter gene assay; type: cell-based; conditions: COS-7
[18] = target: NOTCH-1 signaling (Neurogenic locus notch homolog protein 1) (Homo sapiens, UniProt P46531); experiment: Inhibition of NOTCH-1 signaling (unknown origin) expressed in CHO cells at 0.5 uM after 24 hrs by dual luciferase reporter gene assay; type: cell-based; conditions: CHO cells expressing NOTCH-1; method in brief: as §2
NOTCH-1 signaling (Neurogenic locus notch homolog protein 1), sequence (P46531 whole entry): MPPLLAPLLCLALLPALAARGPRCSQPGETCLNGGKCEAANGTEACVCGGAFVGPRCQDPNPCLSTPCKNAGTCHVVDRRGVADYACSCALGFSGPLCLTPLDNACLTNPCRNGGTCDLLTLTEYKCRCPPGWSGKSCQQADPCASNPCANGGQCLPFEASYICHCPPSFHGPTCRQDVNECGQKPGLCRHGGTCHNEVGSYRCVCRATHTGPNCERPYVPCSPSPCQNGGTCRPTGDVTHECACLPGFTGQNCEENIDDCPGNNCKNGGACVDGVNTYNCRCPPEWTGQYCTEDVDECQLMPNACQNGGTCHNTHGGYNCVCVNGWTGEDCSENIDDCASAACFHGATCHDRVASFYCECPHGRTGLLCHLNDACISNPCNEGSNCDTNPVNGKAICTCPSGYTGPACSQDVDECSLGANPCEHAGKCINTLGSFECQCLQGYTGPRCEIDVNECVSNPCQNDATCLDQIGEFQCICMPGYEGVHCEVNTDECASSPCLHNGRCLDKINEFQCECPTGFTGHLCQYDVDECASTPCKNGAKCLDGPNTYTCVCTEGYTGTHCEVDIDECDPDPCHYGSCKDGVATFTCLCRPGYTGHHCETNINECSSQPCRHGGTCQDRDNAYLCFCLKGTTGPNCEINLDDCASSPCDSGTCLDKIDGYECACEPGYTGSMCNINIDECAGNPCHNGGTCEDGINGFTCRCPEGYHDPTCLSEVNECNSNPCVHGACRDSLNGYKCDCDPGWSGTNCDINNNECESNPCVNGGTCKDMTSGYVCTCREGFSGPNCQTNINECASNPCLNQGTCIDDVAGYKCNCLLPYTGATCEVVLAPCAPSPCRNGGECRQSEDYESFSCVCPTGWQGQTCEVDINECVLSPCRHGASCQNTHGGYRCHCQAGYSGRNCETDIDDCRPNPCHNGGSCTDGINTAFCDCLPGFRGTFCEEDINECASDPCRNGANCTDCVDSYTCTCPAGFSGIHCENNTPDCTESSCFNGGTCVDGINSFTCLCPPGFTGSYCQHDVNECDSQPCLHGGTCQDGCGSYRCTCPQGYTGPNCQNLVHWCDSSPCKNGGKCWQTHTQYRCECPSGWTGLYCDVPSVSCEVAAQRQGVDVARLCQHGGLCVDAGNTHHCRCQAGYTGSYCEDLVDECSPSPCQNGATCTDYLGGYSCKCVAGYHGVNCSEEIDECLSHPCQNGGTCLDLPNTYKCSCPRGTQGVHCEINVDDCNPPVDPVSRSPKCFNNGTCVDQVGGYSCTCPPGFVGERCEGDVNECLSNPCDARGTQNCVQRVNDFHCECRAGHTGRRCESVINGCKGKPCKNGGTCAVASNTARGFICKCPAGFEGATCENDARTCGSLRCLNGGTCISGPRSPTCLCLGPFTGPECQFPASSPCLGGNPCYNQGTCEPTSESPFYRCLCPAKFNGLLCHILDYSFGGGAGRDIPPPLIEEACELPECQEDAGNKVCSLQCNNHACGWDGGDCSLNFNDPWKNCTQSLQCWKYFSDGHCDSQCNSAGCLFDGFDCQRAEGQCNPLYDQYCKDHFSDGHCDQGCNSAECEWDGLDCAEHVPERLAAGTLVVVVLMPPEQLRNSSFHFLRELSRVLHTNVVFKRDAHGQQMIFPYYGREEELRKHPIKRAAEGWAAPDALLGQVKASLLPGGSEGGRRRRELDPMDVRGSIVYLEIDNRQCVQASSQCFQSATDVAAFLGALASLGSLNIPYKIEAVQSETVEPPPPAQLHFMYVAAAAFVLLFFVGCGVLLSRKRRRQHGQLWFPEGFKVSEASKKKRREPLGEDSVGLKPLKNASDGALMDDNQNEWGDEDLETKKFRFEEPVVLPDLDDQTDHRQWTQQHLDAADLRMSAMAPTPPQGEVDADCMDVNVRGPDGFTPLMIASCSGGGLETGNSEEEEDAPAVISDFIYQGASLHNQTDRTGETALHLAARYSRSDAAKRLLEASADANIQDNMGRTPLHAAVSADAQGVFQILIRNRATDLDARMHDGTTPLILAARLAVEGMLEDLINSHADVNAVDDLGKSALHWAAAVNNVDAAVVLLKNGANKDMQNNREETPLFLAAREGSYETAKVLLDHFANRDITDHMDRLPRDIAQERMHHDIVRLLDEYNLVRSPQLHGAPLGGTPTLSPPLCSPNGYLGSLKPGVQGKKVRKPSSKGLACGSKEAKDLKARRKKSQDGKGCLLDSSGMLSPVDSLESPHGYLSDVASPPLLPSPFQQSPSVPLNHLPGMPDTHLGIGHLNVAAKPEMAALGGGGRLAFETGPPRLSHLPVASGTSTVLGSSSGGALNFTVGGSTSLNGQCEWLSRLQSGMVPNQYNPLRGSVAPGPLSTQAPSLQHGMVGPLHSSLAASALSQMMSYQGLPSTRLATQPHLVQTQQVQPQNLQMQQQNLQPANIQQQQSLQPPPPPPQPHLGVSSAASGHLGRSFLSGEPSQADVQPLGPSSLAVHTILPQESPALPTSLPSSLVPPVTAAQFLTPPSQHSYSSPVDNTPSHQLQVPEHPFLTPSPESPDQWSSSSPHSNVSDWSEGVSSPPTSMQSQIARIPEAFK

Neurogenic locus notch homolog protein 1, sequence (P46531 whole entry): as above

Row | IC50 [1] [µM] | EC50 [2] [µM] | IC50 [3] [µM] | IC50 [4] [µM] | Activity [5] [%] | Activity [6] [%] | IC50 [7] [µM] | Activity [8] [%] | IC50 [9] [µM] | inhibition (INH) [11] | IC50 [12] [µM] | EC50 ([13]; read-out: EC50) [µM] | max activation [14] | EC50 ([13]; cos-7) | Activity [16] [%] | Activity [17] [%] | inhibition at 24 h, 0.5 µM [18] [%] | Compound | viability at 24 h [10] [%] | cytotoxicity [15] [%]
1 | 0.2 | 1.17 | > 10 | 0.63 | 84.2 | 17 | 3 | 69 | > 10 | Not Active |  |  |  |  |  |  |  | CCCC/C(=C\c1cc(OCc2ccc3nc(C(F)(F)F)cc(OC)c3c2)ccc1OCc1ccc(C(F)(F)F)cc1)C(=O)O | > 50 | 
2 |  |  |  |  |  |  |  |  |  |  | 307 |  |  |  |  |  |  | C[C@@H](C(=O)O)c1ccc(-c2ccccc2)c(F)c1 [TARENFLURBIL] |  | 
3 | 1.7 | 1.1 | > 10 | 1 | 75.3 |  | 2.5 | 58 | > 10 | Not Active |  | 2.16 | 158% |  |  |  |  | CCCC/C(=C\c1cc(OCC2CCC(C(F)(F)F)CC2)ccc1OCc1ccc(C(F)(F)F)cc1)C(=O)O (stereo not drawn) | > 50 | 
4 |  |  |  |  |  |  |  |  |  |  |  |  |  |  |  |  | > 75 | C[C@H](NC(=O)[C@@H](O)c1cc(F)cc(F)c1)C(=O)N[C@@H]1C(=O)N(C)c2ccccc2-c2ccccc21 |  | 

The next lines start with the molecule.

Row | Compound | IC50 [1] [µM] | EC50 [2] [µM] | IC50 [3] [µM] | IC50 [4] [µM] | Activity [5] [%] | Activity [6] [%] | IC50 [7] [µM] | Activity [8] [%] | IC50 [9] [µM] | inhibition (INH) [11] | IC50 [12] [µM] | EC50 ([13]; read-out: EC50) [µM] | max activation [14] | EC50 ([13]; cos-7) | Activity [16] [%] | Activity [17] [%] | inhibition at 24 h, 0.5 µM [18] [%] | viability at 24 h [10] [%] | cytotoxicity [15] [%]
5 | CCCC/C(=C\c1cc(OCc2cc3ccccc3s2)ccc1OCc1ccc(C(F)(F)F)cc1)C(=O)O | 0.7 | 2.1 | > 10 | 4.6 | 91.7 |  | 9.2 | 67.4 | > 10 |  |  |  | inactive | Not Active |  |  |  |  | > 50
6 | CCCC/C(=C\c1cc(OCc2cc(C(F)(F)F)cc(C(F)(F)F)c2)ccc1OCc1ccc(C(F)(F)F)cc1)C(=O)O | 0.3 | 1 | > 10 | 0.79 | 77.3 |  | > 10 | 62.4 | > 10 |  |  | 4.64 | 103% |  |  |  |  | > 50 | 
7 | CCCC/C(=C\c1cc(OCCc2ccc(C(F)(F)F)cc2)ccc1OCc1ccc(C(F)(F)F)cc1)C(=O)O | 0.5 | 1.3 | > 10 | 1.5 | 72.2 |  | 3.1 | 66.3 | > 10 |  |  |  |  |  | 21 | 72 |  |  | > 50
